Data set [1] concerns Human immunodeficiency virus 1. Put plainly: Antiviral activity against HIV1 subtype A isolate 92UG029 infected in human PBMC after 48 to 72 hrs by MTS assay. In kind it is functional, organism-based. The following applies: Human immunodeficiency virus 1, isolate 92UG029. In short, it runs like this:
(§1)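 Fresh donor PBMCs, HIV- and HBV-seronegative, were stimulated with 4 μg/ml PHA for 48 to 72 h and kept on 20 U/ml rhIL-2. Cells pooled from at least two donors were seeded at 5 × 10^4 per well and infected at MOI ~0.1. Nine compound concentrations were run in triplicate wells for 7 days.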
(Tetrazolium dyes change colour on reduction, which living cells bring about.)

In data set [2] the test system is Human immunodeficiency virus 1. Kind of data set: Antiviral activity against HIV1 subtype A isolate 92UG037 infected in human PBMC after 48 to 72 hrs by MTS assay. In kind it is functional, organism-based. The following applies: Human immunodeficiency virus 1, isolate 92UG037. In short, it runs like this:
as §1

The subject of data set [3] is Human immunodeficiency virus 1. Kind of data set: Antiviral activity against HIV1 subtype B isolate 92BR014 infected in human PBMC after 48 to 72 hrs by MTS assay. In kind it is functional, organism-based. The following applies: Human immunodeficiency virus 1, isolate 92BR014. In short, it runs like this:
as §1

The test system of data set [4] is Human immunodeficiency virus 1. Put plainly: Antiviral activity against HIV1 isolate JR-CSF infected in human PBMC after 48 to 72 hrs by MTS assay. Type of data set: functional. The following applies: Human immunodeficiency virus 1, JRCSF ISOLATE. In short, it runs like this: (§2)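 This is the PHA/IL-2 PBMC assay run with JR-CSF preincubated with 8 × 10^6 pooled cells for 1 h at 37°C. Cells were then spinoculated at 200 × g for 1 h and held 2 h more. Infected cells (2.5 × 10^4) were added, without virus washout, to wells holding uninfected PBMCs and compound. Medium had 15% FBS, plus 0, 10, 15, 20 or 30% human serum.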

The test system of data set [5] is Human immunodeficiency virus 1. Kind of data set: Antiviral activity against HIV1 subtype B isolate 92TH026 infected in human PBMC after 48 to 72 hrs by MTS assay. Type of data set: functional, organism-based. The following applies: Human immunodeficiency virus 1, isolate 92TH026. In short, it runs like this:
as §1

For data set [6], the system named is Human immunodeficiency virus 1. Put plainly: Antiviral activity against HIV1 subtype D isolate 92UG024 infected in human PBMC after 48 to 72 hrs by MTS assay. Type of data set: functional, organism-based. The following applies: Human immunodeficiency virus 1, isolate 92UG024. Summed up: as §1
Data set [7] relates to Human immunodeficiency virus 1. Put plainly: Antiviral activity against HIV1 subtype D isolate 92UG046 infected in human PBMC after 48 to 72 hrs by MTS assay. Type of data set: functional, organism-based. The following applies: Human immunodeficiency virus 1, isolate 92UG046. In short, it runs like this:
as §1

The subject of data set [8] is PBMC. Kind of data set: Cellular uptake in PHA/IL-2-stimulated human PBMC at 10 uM assessed as TFV-monophosphate after 24 hrs by MS/MS analysis. In kind it is ADME, cell-based. Summed up: (§3)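 PHA-stimulated (4 μg/ml PHA, 48 to 72 h; 20 U/ml rhIL-2) human PBMCs at 2 × 10^6 cells/ml in RPMI 1640 with 15% FBS, given tenofovir or prodrug (final 0.01 to 10 μM) for 24 h at 37°C. Cells washed three times in cold 0.9% NaCl, counted, and 1 × 10^7 cell aliquots pelleted. TFV, TFV-MP and TFV-PP were separated by ion-pairing reverse-phase LC and detected by positive-ion electrospray MS. Output is pmol per 10^6 cells.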

In data set [9] the test system is PBMC. Put plainly: Cellular uptake in PHA/IL-2-stimulated human PBMC at 10 uM assessed as TFV-diphosphate after 24 hrs by MS/MS analysis. Type of data set: ADME, cell-based. Summed up: as §3
The subject of data set [10] is PBMC. Put plainly: Cellular uptake in PHA/IL-2-stimulated human PBMC at 0.01 uM assessed as TFV level after 24 hrs by MS/MS analysis. In kind it is ADME, cell-based. The following applies: BLD = below limit of detection. In short, it runs like this:
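PHA/IL-2-stimulated PBMCs at 2 × 10^6 cells/ml (5 × 10^7 per flask) were exposed for 24 h at 37°C. Cells were washed three times in cold 0.9% NaCl and counted by trypan blue. Aliquots of 1 × 10^7 cells were pelleted. TFV, TFV-MP and TFV-PP were separated by ion-pairing reverse-phase gradient LC and detected by positive electrospray. Results are given as pmol/10^6 cells.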

The test system of data set [11] is PBMC. Kind of data set: Cellular uptake in PHA/IL-2-stimulated human PBMC at 1 uM assessed as TFV level after 24 hrs by MS/MS analysis. In kind it is ADME, cell-based. Summed up: as §3
Data set [12] can be described thus: Cytotoxicity against human dendritic cells after 24 hrs by XTT assay. Type of data set: cell-based. In short, it runs like this:
(§4)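 Six-concentration growth-inhibition test: 10 to 0.032 μM for the prodrug and TDF, up to 100 μM for TFV, with Triton X-100 run in parallel. Cell lines were split 1:2 the day before and seeded at 5 × 10^3 to 2 × 10^4 cells/well, with adherent lines left overnight. Dendritic cells were derived with GM-CSF/IL-4 for 7 days, then LPS 10 ng/ml for 2 days. Viability was read by XTT.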

Data set [13] deals with HeLa. Kind of data set: Cytotoxicity against human HeLa cells after 24 hrs by XTT assay. Type of data set: cell-based. In short, it runs like this:
as §4

Data set [14] has as its system Human immunodeficiency virus 2. Put plainly: Antiviral activity against HIV2 isolate CDC310319 infected in human PBMC after 48 to 72 hrs by MTS assay. Type of data set: functional, organism-based. The following applies: Human immunodeficiency virus 2, isolate CDC310319. In short, it runs like this:
as §1

The subject of data set [15] is Human immunodeficiency virus 2. Kind of data set: Antiviral activity against HIV2 isolate CBL-20 infected in human PBMC after 48 to 72 hrs by MTS assay. The following applies: Human immunodeficiency virus 2, isolate CBL-20. In kind it is functional, organism-based. Summed up: as §1
The test system of data set [16] is PBMC. Kind of data set: Cytotoxicity against human PBMC up to 1000 nM by MTS assay. In kind it is cell-based.
In data set [17] the test system is Human immunodeficiency virus 1. Kind of data set: Antiviral activity against HIV1 subtype A isolate 92UG029 infected in human MDM […] by MTS assay. Type of data set: functional, organism-based. The following applies: Human immunodeficiency virus 1, isolate 92UG029.
For data set [18], the system named is Human immunodeficiency virus 1. Kind of data set: Antiviral activity against HIV1 subtype A isolate 92UG037 infected in human MDM […] by MTS assay. Type of data set: functional, organism-based. The following applies: Human immunodeficiency virus 1, isolate 92UG037.
In data set [19] the test system is Human immunodeficiency virus 1. Put plainly: Antiviral activity against HIV1 subtype B isolate ADA infected in human MDM […] by MTS assay. Type of data set: functional, organism-based. The following applies: Human immunodeficiency virus 1, isolate ADA.
Data set [20] deals with Human immunodeficiency virus 1. Kind of data set: Antiviral activity against HIV1 isolate JR-CSF infected in human MDM […] by MTS assay. Type of data set: functional. The following applies: Human immunodeficiency virus 1, JRCSF ISOLATE.
Data set [21] has as its system Human immunodeficiency virus 1. Put plainly: Antiviral activity against HIV1 isolate JR-CSF infected in human PBMC after 48 to 72 hrs by MTS assay in presence of 15% human serum. The following applies: Human immunodeficiency virus 1, JRCSF ISOLATE. Type of data set: functional. Summed up: as §2
The subject of data set [22] is Human immunodeficiency virus 1. Kind of data set: Antiviral activity against HIV1 isolate JR-CSF infected in human PBMC after 48 to 72 hrs by MTS assay in presence of 20% human serum. The following applies: Human immunodeficiency virus 1, JRCSF ISOLATE. In kind it is functional. Summed up: as §2
Data set [23] has as its system Human immunodeficiency virus 1. Put plainly: Antiviral activity against HIV1 isolate JR-CSF infected in human PBMC after 48 to 72 hrs by MTS assay in presence of 100% human serum. In kind it is functional. The following applies: Human immunodeficiency virus 1, JRCSF ISOLATE. In short, it runs like this:
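The value is an estimate for 100% human serum, extrapolated from JR-CSF EC50s measured in PHA/IL-2 PBMCs. Those assays used a virus preincubation/spinoculation step and contained 0 to 30% human serum on top of 15% FBS.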

Data set [24] deals with PBMC. Put plainly: Cellular uptake in human PBMC at 1 uM assessed as TFV-diphosphate level after 24 hrs by MS/MS analysis. In kind it is ADME, cell-based. In short, it runs like this:
(§5)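 Human PBMCs, unstimulated or PHA/IL-2-stimulated, at 2 × 10^6 cells/ml in RPMI 1640 with 15% FBS, exposed 24 h at 37°C to final 0.01, 0.1, 1.0 or 10 μM of the prodrug, or 1.0 or 10 μM tenofovir. After cold saline washes the cells were counted and 1 × 10^7-cell pellets made. TFV, TFV-MP and TFV-PP were measured by ion-pairing LC with positive-ion electrospray MS as pmol/10^6 cells.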

Data set [25] concerns PBMC. Kind of data set: Cellular uptake in PHA/IL-2-stimulated human PBMC at 10 uM after 24 hrs by MS/MS analysis. In kind it is ADME, cell-based. Summed up: as §3
Data set [26] concerns PBMC. Put plainly: Cellular uptake in human PBMC at 1 uM after 24 hrs by MS/MS analysis. Type of data set: ADME, cell-based. In short, it runs like this: as §5

Structures are written as SMILES.

What is called EC50 is the concentration that produces a half-maximal response.

As to `CCCCCCCCCCCCCCCCOCCCOP(=O)(O)CO[C@H](C)Cn1cnc2c(N)ncnc21` [TENOFOVIR EXALIDEX], the half-maximal effective concentration (EC50) came to 3.3 nM in data set [1]; 3.3 nM in data set [2]; 1.5 nM in [3]; 1.5 nM in data set [4]; 1.5 nM in data set [5]; 2.1 nM in [6]. For the same compound, the half-maximal effective concentration (EC50) in data set [7] is 2.1 nM; in [14], 3.5 nM; in data set [15] it was 3.5 nM; in data set [17], 1.3 nM; in data set [18], 1.3 nM; in data set [19] it was 3.1 nM. Besides, the half-maximal effective concentration (EC50) in data set [20] amounted to 3.1 nM; in data set [21], 6.4 nM; in [22] it was 11 nM; in data set [23], 53 nM. The Drug uptake in data set [8] was 0.9 pmol/10^6 cells; in data set [9], 5.5 pmol/10^6 cells; in [10], “BLD”; in data set [11], 0.56 pmol/10^6 cells; in data set [24] it was 0.22 pmol/10^6 cells. Also, the Activity entry in [12], in data set [13] and in [16] was “Non-toxic” each time.

Regarding `C[C@H](Cn1cnc2c(N)ncnc21)OCP(=O)(O)O` [TENOFOVIR ANHYDROUS], the Drug uptake in data set [25] is 0.09 pmol/10^6 cells; in [8] (BLD = below limit of detection), “BLD”; in data set [9] it was 0.22 pmol/10^6 cells; in [26], “Not Active”; in data set [24], 0.05 pmol/10^6 cells. Also, the Activity result in data set [12] and in [13] was “Non-toxic” in each case.

As for `Cc1cn([C@H]2C[C@H](N=[N+]=[N-])[C@@H](CO)O2)c(=O)[nH]c1=O` [ZIDOVUDINE], the EC50 in [1] came to 14 nM; in data set [2], 14 nM; in [5], 2 nM; in [6], 6.3 nM; in data set [7], 6.3 nM; in data set [14] it was 9.3 nM. The EC50 in [15] amounted to 9.3 nM; in data set [17] it was 1.2 nM; in data set [18] it was 1.3 nM; in [19] it was 2.7 nM. In addition, the Activity result in data set [16] is recorded as “Non-toxic”.

The values above are taken from ChEMBL document CHEMBL1629690, “Development of hexadecyloxypropyl tenofovir (CMX157) for treatment of infection caused by wild-type and nucleoside/nucleotide-resistant HIV” (Antimicrob Agents Chemother, 2010).
